Measurements from different studies.
Each line is one published result; the experiments were not run side by side.
Target: Serine/threonine-protein kinase BRSK1 (BRSK1, Homo sapiens, UniProt Q8TDC3)
One construct used (Q8TDC3 1-778): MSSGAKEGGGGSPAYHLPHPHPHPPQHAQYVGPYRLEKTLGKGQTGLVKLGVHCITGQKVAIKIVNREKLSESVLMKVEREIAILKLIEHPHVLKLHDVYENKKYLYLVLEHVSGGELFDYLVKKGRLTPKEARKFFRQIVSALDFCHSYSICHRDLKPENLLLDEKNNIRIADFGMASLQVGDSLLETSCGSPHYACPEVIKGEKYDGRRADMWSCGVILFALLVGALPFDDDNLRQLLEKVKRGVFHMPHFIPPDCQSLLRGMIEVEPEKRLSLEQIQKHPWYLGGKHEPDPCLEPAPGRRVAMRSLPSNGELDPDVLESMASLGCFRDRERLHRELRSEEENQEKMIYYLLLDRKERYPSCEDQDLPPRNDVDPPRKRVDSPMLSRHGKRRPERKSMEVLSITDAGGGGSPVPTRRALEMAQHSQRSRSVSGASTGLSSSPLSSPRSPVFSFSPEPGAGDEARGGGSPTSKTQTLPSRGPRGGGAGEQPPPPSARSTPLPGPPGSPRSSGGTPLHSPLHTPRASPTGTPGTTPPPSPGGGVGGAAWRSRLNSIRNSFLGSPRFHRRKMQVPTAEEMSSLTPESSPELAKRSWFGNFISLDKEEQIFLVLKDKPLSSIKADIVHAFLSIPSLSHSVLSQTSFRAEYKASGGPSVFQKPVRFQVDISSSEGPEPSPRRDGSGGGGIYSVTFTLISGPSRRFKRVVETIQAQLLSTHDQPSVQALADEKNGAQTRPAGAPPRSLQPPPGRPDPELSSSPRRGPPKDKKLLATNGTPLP

SMILES	read-out	mode	technique	tested at	quantity	value
CCc1ccccc1C(=O)Nc1n[nH]c2c(C)c(F)c(C3C(C#N)=C(C)N(C)C(C)=C3C#N)cc12	cell-free assay	–	competition with immobilised ligand	1 µM	remaining binding	55%
CN1CC(Oc2cnc(C#N)cc2-c2ccn3nc(NC(=O)C4CC4)cc3c2)C1	enzyme activity	inhibitor	–	1 µM	inhibition	6%
Cc1cc(NC(=O)c2cccc3cc(-c4cccc5[nH]nc(N)c45)ccc23)ccc1F	enzyme activity	inhibitor	–	0.1 µM	activity vs control	123%
CNC(=O)c1cc(Oc2ccc(NC(=O)Nc3ccc(Cl)c(C(F)(F)F)c3)cc2)ccn1	enzyme activity	inhibitor	–	10 µM	inhibition	20%
O=C(Nc1cnn(-c2csc(C(=O)NC3COC3)c2)c1)Nc1c(F)cccc1Cl	enzyme activity	inhibitor	–	5 µM	remaining activity	99.4%
CN([C@@H]1CCc2c(CC(=O)O)c3ccccc3n2C1)S(=O)(=O)c1ccc(F)cc1	cell-free assay	–	competition with immobilised ligand	1 µM	remaining binding	100%
CC(C)(C)c1nc(-c2cccc(NS(=O)(=O)c3c(F)cccc3F)c2F)c(-c2ccnc(N)n2)s1	enzyme activity	inhibitor	radiometric	1 µM	remaining activity	105%
FC(F)c1nc2ccccc2n1-c1nc(N2CCOCC2)nc(N2CCOCC2)n1	enzyme activity	inhibitor	–	10 µM	remaining activity	161%
CCCOc1ccc(OC)c(F)c1C(=O)c1ccc(C(=O)N[C@@H]2CNC[C@H]2NC(=O)c2ccc3[nH]ncc3c2)cc1	enzyme activity	inhibitor	–	10 µM	remaining activity	40%
COc1cc2ncnc(Nc3ccc(Oc4ccccc4)c(C)c3C)c2cc1OC	enzyme activity	inhibitor	–	1 µM	inhibition	0%
CC(C)(O)c1cncc(-c2nc3ccc(F)cc3n2C2CC2)c1	cell-free assay	–	competition with immobilised ligand	1 µM	remaining binding	100%
COc1cc(/C=C/C(=O)CC(=O)/C=C/c2ccc(O)c(OC)c2)ccc1O	enzyme activity	inhibitor	–	1 µM	activity vs control	92%
Cc1ccc(Nc2nccc(N(C)c3ccc4c(C)n(C)nc4c3)n2)cc1S(N)(=O)=O	enzyme activity	inhibitor	–	0.3 µM	inhibition	18%
Cc1nc(Cc2cccc(C(F)(F)F)c2)sc1-c1ccc(C(N)=O)nc1	cell-free assay	–	competition with immobilised ligand	1 µM	remaining binding	100%
Nc1nc(Nc2ccc(S(N)(=O)=O)cc2)nn1C(=O)c1c(F)cccc1F	cell-free assay	–	–	0.5 µM	remaining signal	49.2%
CCN(CC)c1ccc(C2=NNC(=O)CC2C)cc1[N+](=O)[O-] (stereo not drawn)	enzyme activity	inhibitor	–	10 µM	remaining activity	131%
Nc1ncnc2occ(-c3ccc(NC(=O)Nc4cc(C(F)(F)F)ccc4F)cc3)c12	cell-free assay	inhibitor	–	20 µM	remaining signal	8.4%
CCN(CC)CCNC(=O)c1c(C)[nH]c(/C=C2\C(=O)Nc3ccc(F)cc32)c1C	enzyme activity	inhibitor	–	10 µM	inhibition	82%
CNC(=O)c1ccc(Nc2ncc(C(F)(F)F)c(NCc3nccnc3N(C)S(C)(=O)=O)n2)cc1	cell-free assay	–	competition with immobilised ligand	0.1 µM	remaining binding	100%
CNc1cccc2cc(C(=O)Nc3ccc(C(=O)O)cc3)c(=O)[nH]c12	enzyme activity	inhibitor	–	10 µM	inhibition	2.7%
O=C1NC(=O)c2cc(Nc3ccc(F)cc3)c(Nc3ccc(F)cc3)cc21	cell-free assay	–	–	0.5 µM	remaining signal	94.3%
CC(=O)N1CCC(c2ccc(C(=O)NC(=N)N)cc2C(F)(F)F)CC1	cell-free assay	–	competition with immobilised ligand	1 µM	remaining binding	87%
FC(F)(F)Oc1cccc(-c2cnc3ccc(-c4ccncc4)nn23)c1	enzyme activity	inhibitor	radiometric	1 µM	activity vs control	103%
NS(=O)(=O)c1cc(NC(=O)Cc2ccccc2)ccc1Oc1cccc(Cl)c1	cell-free assay	–	competition with immobilised ligand	1 µM	remaining binding	91%
COc1cc(Cl)c(C(=O)N[C@@H](CN[C@H]2CC[C@@H](N)CC2)Cc2ccc(C#N)cc2)cc1-c1ccc(CN[C@H](C)c2ccc(C)cc2)o1	enzyme activity	inhibitor	–	1 µM	remaining activity	100%
CC1=C(C#N)C(c2ccc3c(c2)c(NC(=O)c2ccccc2C)nn3C)C(C#N)=C(C)N1	cell-free assay	–	competition with immobilised ligand	1 µM	remaining binding	100%
N#CCCc1ccc2c(c1)-c1[nH]c3ccc([N+](=O)[O-])cc3c1CC(=O)N2	cell-free assay	–	–	0.5 µM	remaining signal	46.8%
